Here are results for 40 molecules from PubChem BioAssay.

Calls of active or inactive are those of the source.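 The calls were made as follows, unless noted: active = growth inhibition above 25% in both replicates, a cutoff set 3 SD above the mean; inconclusive = above 25% in only one replicate; inactive = the rest.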

The nature of the first assay: OD615 S. cerevisiae growth inhibition, permissive medium, pilot counter-assay, permissive growth control for S. cerevisiae lifespan shortening project (AID 705). The note with it: OD615, 24 h, at 10 µM, hits give high values. Put shortly: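 Test system: Saccharomyces cerevisiae strain carrying genetically modified DeaD replicative-lifespan system; buffer or medium: SC raffinose/galactose permissive medium; dosing: one dose 10 µM, DMSO 0.25% final; times: 24 h exposure, 30 °C; measured by: OD at 615 nm; read-out basis: growth inhibition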
As for `CCOc1ccc(OCC)c(Nc2cc(C)nc3nc(C)nn23)c1`, the growth inhibition was -13.3% (inactive).
On the same count and under the same terms, in the case of `O=C(Cn1cc2c(n1)CCCC2)NCCCN1CCN(C2CCCCC2)CC1` it was -3.58% (inactive); in that of `Cc1ccc(CN2CCN(CC(=O)N3CCC(C(N)=O)CC3)C2=O)cc1`, 0.425% (inactive).
The same measure, in the same setting: as for `O=C(c1ccc(CS(=O)(=O)c2ccc(Br)cc2)o1)N1CCN(C2CCCCC2)CC1`, the figure is 0.435% (inactive); as for `CCN(CC)C(=O)CCCOc1ccc(Cl)cc1Cl`, -2.5% (inactive).
Still for that read-out and setting: in the case of `O=C(O)c1ccc(NS(=O)(=O)c2cc(Cl)ccc2Cl)cc1` it was -13.7% (inactive); in that of `S=c1[nH]nc(CSc2nc3ccccc3s2)o1`, -1.19% (inactive).
For `CCn1c(=O)cc(OCC(=O)N2CCc3ccccc32)c2ccccc21`, the growth inhibition was -19% (inactive).
The same measure, in the same setting: in the case of `COC(=O)c1c(C)nn(-c2ccccc2)c1N` it was -12.5% (inactive); in that of `Fc1ccc(CN2CCCCCCC2)cc1F`, -3.83% (inactive).
On the same count and under the same terms, in the case of `COc1ccccc1NC(=O)C1CCCN(S(=O)(=O)c2cnc[nH]2)C1` (stereo not given) it was 1.64% (inactive); in that of `O=C(/C=N/O)Nc1ccccc1C(=O)O`, -14.8% (inactive); in that of `O=C(NC(C(=O)c1ccccc1)N1CCOCC1)c1ccccc1` (stereo not given), -2.93% (inactive).
The same measure, in the same setting: in the case of `COc1ccc(S(=O)(=O)N2CCN(C)CC2)c2ccccc12` it was -8.04% (inactive).
Regarding `CCOc1cccc(NC(=O)Cc2cccs2)c1`, the growth inhibition was -8.74% (inactive).
On the same count and under the same terms, in the case of `CCSc1nnc2c(n1)OC1(CCCC1)Nc1ccccc1-2` it was -13.8% (inactive); in that of `COc1ccc2c(c1)OC1(C)CC2C(C(=O)c2ccccc2OC)C(=O)N1` (stereo not given), -18.1% (inactive).
For the molecule `O=C(NC1CCCCCC1)C1CCCN1S(=O)(=O)c1cccc2cccnc12` (stereo not given), the growth inhibition was -10.1% (inactive).
On the same count and under the same terms, as for `O=C(COc1ccccc1)NCc1nnc(SCC(=O)Nc2nccs2)n1-c1ccccc1`, the figure is -10.1% (inactive); as for `O=C(NCCc1csc(-c2ccccc2)n1)c1cccs1`, -8.41% (inactive).
The same measure, in the same setting: in the case of `COc1ccc(C2(C(=O)NCCCN(C)C)CCOCC2)cc1` it was -19.3% (inactive); in that of `COc1ccc(OCc2nnc(SCC(=O)O)n2N)cc1`, -6.54% (inactive).
Still for that read-out and setting: as for `Cc1cccc(N2CC(c3nc4ccccc4n3C)CC2=O)c1C` (stereo not given), the figure is -8.87% (inactive).
Turning to `CN(C)S(=O)(=O)c1ccc(C(=O)Nc2ccc(F)cc2F)cc1`, the growth inhibition is -14.5% (inactive).
On to `CC(=O)CCc1c(C)[nH]c2ccc(NC(C)=O)cc2c1=O`, for which the growth inhibition is 5.26% (inactive).
The same measure, in the same setting: in the case of `CC(C)C(NC(=O)CN1C(=O)c2ccccc2S1(=O)=O)C(C)C` it was -10% (inactive).
The same measure, in the same setting: as for `CC12CCC(C(=O)Nc3ccc4c(c3)OCCO4)(OC1=O)C2(C)C` (stereo not given), the figure is -20.5% (inactive).
Turning to `[O-]/[N+](=C\c1ccc(OC(F)F)cc1)c1ccccc1`, the growth inhibition is -1.07% (inactive).
The same measure, in the same setting: as for `COc1ccccc1NC(=O)C1=C(C)Nc2nnnn2C1c1cccc(C)c1` (stereo not given), the figure is -13.2% (inactive); as for `CCOCCn1c(SCC(=O)OCc2ccccc2)nc2c1c(=O)[nH]c(=O)n2C`, -13.7% (inactive); as for `O=C(NCCCN1CCOCC1)c1ccco1`, -9.93% (inactive).
As for `Cc1cccc(NC(=O)c2ccc(S(=O)(=O)N(C)C)cc2)c1`, the growth inhibition was -8.26% (inactive).
Regarding `Cc1cc(=S)n(-c2ccccc2)n1C`, the growth inhibition was 1.78% (inactive).
On the same count and under the same terms, in the case of `O=C(O)C1C2C=CC3(CN(C/C=C/c4ccccc4)C(=O)C13)O2` (stereo not given) it was -17.1% (inactive); in that of `COc1ccc(OC)c(NC(=O)Cn2cnc3c(cnn3-c3ccccc3)c2=O)c1`, 3.69% (inactive); in that of `Cc1cc(C)n2nc(S(=O)(=O)N(CC(C)C)CC(C)C)nc2n1`, 3.3% (inactive).
Same read-out and setting: as for `Cc1cccc(N2CCN(c3nc4ccc(Cl)cc4n4cnnc34)CC2)c1C`, the figure is -17.7% (inactive); as for `O=C(O)c1cccc(-n2cnnn2)c1`, 1.37% (inactive).
On the same count and under the same terms, as for `CN(C)CCCNc1ncnc2c1cnn2-c1ccccc1`, the figure is -5.54% (inactive).
For the molecule `O=C(Nc1nc(-c2ccccc2)cs1)c1cccs1`, the growth inhibition is -5.78% (inactive).

The next assay can be described thus: Restrictive medium S. cerevisiae growth inhibition, OD615, pilot screen of yeast lifespan reduction project, restrictive growth control (AID 706;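 active = growth inhibition above a set limit, 3 SD over mean compound inhibition, in both replicates, cut at about 43% in these data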;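 also: modified DeaD lifespan yeast strain shifted to restrictive glucose medium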). To be noted: OD615, 48 h, at 10 µM, hits give high values. The method in brief: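 material = engineered S. cerevisiae DeaD strain | buffer or medium = glucose-based CSMM-D restrictive medium | dosing = one concentration, 10 µM final, 0.25% DMSO | schedule = 4 h pre-growth plus 48 h compound exposure, 30 °C | detection = OD615 absorbance reading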
`CCOc1ccc(OCC)c(Nc2cc(C)nc3nc(C)nn23)c1`: the growth inhibition was -2.15% (inactive).
The same measure, in the same setting: as for `O=C(Cn1cc2c(n1)CCCC2)NCCCN1CCN(C2CCCCC2)CC1`, the figure is 9.3% (inactive); as for `Cc1ccc(CN2CCN(CC(=O)N3CCC(C(N)=O)CC3)C2=O)cc1`, 1.62% (inactive); as for `O=C(c1ccc(CS(=O)(=O)c2ccc(Br)cc2)o1)N1CCN(C2CCCCC2)CC1`, 9.43% (inactive).
With `CCN(CC)C(=O)CCCOc1ccc(Cl)cc1Cl`, the growth inhibition was -0.045% (inactive).
With `O=C(O)c1ccc(NS(=O)(=O)c2cc(Cl)ccc2Cl)cc1`, the growth inhibition was -25.1% (inactive).
The same measure, in the same setting: as for `S=c1[nH]nc(CSc2nc3ccccc3s2)o1`, the figure is 16.7% (inactive); as for `CCn1c(=O)cc(OCC(=O)N2CCc3ccccc32)c2ccccc21`, -15.4% (inactive).
The same measure, in the same setting: as for `COC(=O)c1c(C)nn(-c2ccccc2)c1N`, the figure is -19.5% (inactive).
As to `Fc1ccc(CN2CCCCCCC2)cc1F`, the growth inhibition was -9.1% (inactive).
Turning to `COc1ccccc1NC(=O)C1CCCN(S(=O)(=O)c2cnc[nH]2)C1` (stereo not given), the growth inhibition was -3.54% (inactive).
On the same count and under the same terms, as for `O=C(/C=N/O)Nc1ccccc1C(=O)O`, the figure is -16.7% (inactive); as for `O=C(NC(C(=O)c1ccccc1)N1CCOCC1)c1ccccc1` (stereo not given), 13.8% (inactive).
On the same count and under the same terms, as for `COc1ccc(S(=O)(=O)N2CCN(C)CC2)c2ccccc12`, the figure is -2.78% (inactive); as for `CCOc1cccc(NC(=O)Cc2cccs2)c1`, -0.895% (inactive).
Turning to `CCSc1nnc2c(n1)OC1(CCCC1)Nc1ccccc1-2`, the growth inhibition is -3.69% (inactive).
In the case of `COc1ccc2c(c1)OC1(C)CC2C(C(=O)c2ccccc2OC)C(=O)N1` (stereo not given), the growth inhibition is -9.23% (inactive).
Still for that read-out and setting: in the case of `O=C(NC1CCCCCC1)C1CCCN1S(=O)(=O)c1cccc2cccnc12` (stereo not given) it was -8% (inactive).
On the same count and under the same terms, as for `O=C(COc1ccccc1)NCc1nnc(SCC(=O)Nc2nccs2)n1-c1ccccc1`, the figure is -4.89% (inactive).
The same measure, in the same setting: as for `O=C(NCCc1csc(-c2ccccc2)n1)c1cccs1`, the figure is 2.89% (inactive).
For the molecule `COc1ccc(C2(C(=O)NCCCN(C)C)CCOCC2)cc1`, the growth inhibition is -23.9% (inactive).
On the same count and under the same terms, in the case of `COc1ccc(OCc2nnc(SCC(=O)O)n2N)cc1` it was 5.32% (inactive); in that of `Cc1cccc(N2CC(c3nc4ccccc4n3C)CC2=O)c1C` (stereo not given), 3.04% (inactive).
Regarding `CN(C)S(=O)(=O)c1ccc(C(=O)Nc2ccc(F)cc2F)cc1`, the growth inhibition is 0.42% (inactive).
Still for that read-out and setting: as for `CC(=O)CCc1c(C)[nH]c2ccc(NC(C)=O)cc2c1=O`, the figure is 8.18% (inactive); as for `CC(C)C(NC(=O)CN1C(=O)c2ccccc2S1(=O)=O)C(C)C`, -13% (inactive).
On the same count and under the same terms, in the case of `CC12CCC(C(=O)Nc3ccc4c(c3)OCCO4)(OC1=O)C2(C)C` (stereo not given) it was -5.64% (inactive).
As for `[O-]/[N+](=C\c1ccc(OC(F)F)cc1)c1ccccc1`, the growth inhibition was 2.88% (inactive).
With `COc1ccccc1NC(=O)C1=C(C)Nc2nnnn2C1c1cccc(C)c1` (stereo not given), the growth inhibition was -18.7% (inactive).
The same measure, in the same setting: as for `CCOCCn1c(SCC(=O)OCc2ccccc2)nc2c1c(=O)[nH]c(=O)n2C`, the figure is -14.2% (inactive).
Consider `O=C(NCCCN1CCOCC1)c1ccco1`, for which the growth inhibition was -3.09% (inactive).
The same measure, in the same setting: in the case of `Cc1cccc(NC(=O)c2ccc(S(=O)(=O)N(C)C)cc2)c1` it was -8.44% (inactive); in that of `Cc1cc(=S)n(-c2ccccc2)n1C`, 7.75% (inactive); in that of `O=C(O)C1C2C=CC3(CN(C/C=C/c4ccccc4)C(=O)C13)O2` (stereo not given), -3.43% (inactive).
Still for that read-out and setting: as for `COc1ccc(OC)c(NC(=O)Cn2cnc3c(cnn3-c3ccccc3)c2=O)c1`, the figure is 7.43% (inactive); as for `Cc1cc(C)n2nc(S(=O)(=O)N(CC(C)C)CC(C)C)nc2n1`, 3.41% (inactive).
Still for that read-out and setting: as for `Cc1cccc(N2CCN(c3nc4ccc(Cl)cc4n4cnnc34)CC2)c1C`, the figure is -14.7% (inactive); as for `O=C(O)c1cccc(-n2cnnn2)c1`, 1.52% (inactive).
Take `CN(C)CCCNc1ncnc2c1cnn2-c1ccccc1`: the growth inhibition is -5.82% (inactive).
The same measure, in the same setting: as for `O=C(Nc1nc(-c2ccccc2)cs1)c1cccs1`, the figure is -1.27% (inactive).
